This note sets out measurements from ChEMBL document CHEMBL4033733, “Enterovirus inhibitory activity of C-8-tert-butyl substituted 4-aryl-6,7,8,9-tetrahydrobenzo[4,5]thieno[3,2-e][1,2,4]triazolo[4,3-a]pyrimidin-5(4H)-ones” (Bioorg Med Chem Lett, 2017).

By EC50 is commonly meant the concentration that produces a half-maximal response. As a reminder, the CC50 is the concentration giving 50% cytotoxicity.

In data set [1] the test system is Liver. Briefly: Stability in human liver microsomes assessed as compound remaining by mass spectrometry. The data set is classed as ADME, microsome. The essentials: (§1)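 Phase I metabolic stability in human or rat liver microsomes, with buspirone as reference. Parent compound remaining was quantified by quantitative mass spectrometry and expressed as a percentage.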

The test system of data set [2] is Liver. The experiment in a line: Stability in rat liver microsomes assessed as compound remaining by mass spectrometry. The data set is classed as ADME, microsome. In outline: as §1
In general terms: Liver microsomes are vesicles of endoplasmic reticulum, rich in cytochrome P450 enzymes.

In a further data set the test system is Poliovirus 3. The experiment in a line: Antiviral activity against human poliovirus 3 infected in human HeLa cells assessed as reduction in virus-induced cytopathicity incubated for 3 days by MTT assay. The conditions noted are these: Enterovirus C, 72 h. The class given is functional, cell-based. The essentials: (§2)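 Cytopathic-effect reduction assay in HeLa cells infected with coxsackievirus B1, B3 or poliovirus 3, with pleconaril as reference. EC50 is the concentration that improves viability of infected HeLa cells by 50%. CC50 is the concentration that reduces viability of uninfected HeLa cells by 50%. SI is CC50/EC50.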

The subject of a further data set is Coxsackievirus B3. The experiment in a line: Antiviral activity against human coxsackievirus B3 infected in human HeLa cells assessed as reduction in virus-induced cytopathicity incubated for 3 days by MTT assay. The data set is classed as functional, cell-based. The conditions noted are these: Enterovirus B, 72 h. In outline:
(§3)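 HeLa cells infected with enterovirus (coxsackievirus B1 or B3); protection from virus-induced cytopathic effect measured. EC50 is the concentration restoring 50% viability of the infected cells. Pleconaril served as reference.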
Background: Cytopathic effects are the visible damage that an infection or toxin causes in cultured cells.

The nature of data set [3]: Cytotoxicity in human HeLa cells assessed as reduction in cell viability incubated for 3 days by MTT assay. The class given is cell-based. The essentials:
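Uninfected HeLa cells; CC50 is the concentration lowering cell viability by 50%.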
For orientation: Tetrazolium assays rely on reduction of a dye to a coloured formazan, in cell work by metabolically active cells.

The test system of another data set is Coxsackievirus B1. Briefly: Antiviral activity against human coxsackievirus B1 infected in human HeLa cells assessed as reduction in virus-induced cytopathicity incubated for 3 days by MTT assay. The data set is classed as functional, cell-based. The conditions noted are these: Enterovirus B, 72 h. In outline:
as §3

Data set [4] in a line: Cytotoxicity in human H1HeLa cells assessed as reduction in cell viability incubated for 3 days by MTT assay. The data set is classed as cell-based, H1-HeLa. In outline: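 Uninfected H1 HeLa cells; CC50 is the concentration lowering cell viability by 50%.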
A further data set has as its system rhinovirus B14. Briefly: Antiviral activity against human rhinovirus 14 infected in human H1HeLa cells assessed as reduction in virus-induced cytopathicity incubated for 3 days by MTT assay. The conditions noted are these: Rhinovirus B, H1-HeLa, 72 h. The data set is classed as functional, cell-based. In outline: (§4)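 H1 HeLa cells infected with rhinovirus (14, 21 or 71); EC50 is the concentration restoring 50% viability of the infected cells. Pleconaril served as reference.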

A further data set deals with rhinovirus A21. Briefly: Antiviral activity against human rhinovirus 21 infected in human H1HeLa cells assessed as reduction in virus-induced cytopathicity incubated for 3 days by MTT assay. Particulars: Rhinovirus A, H1-HeLa, 72 h. The data set is classed as functional, cell-based. In outline:
as §4

Data set [5] can be described thus: Antiviral activity against human rhinovirus 71 infected in human H1HeLa cells assessed as reduction in virus-induced cytopathicity incubated for 3 days by MTT assay. The class given is functional, cell-based, Human rhinovirus A71. The conditions noted are these: Rhinovirus A, H1-HeLa, 72 h. The essentials: as §4
Data set [6] can be described thus: Selectivity index, ratio of CC50 for human HeLa cells to EC50 for human coxsackievirus B1 infected in human HeLa cells. The data set is classed as toxicity, cell-based. Particulars: read-out: Ratio CC50/EC50. The essentials:
as §2

Data set [7] is described as follows: Selectivity index, ratio of CC50 for human HeLa cells to EC50 for human coxsackievirus B3 infected in human HeLa cells. The class given is toxicity, cell-based. The conditions noted are these: read-out: Ratio CC50/EC50. The essentials: as §2
Data set [8] can be described thus: Selectivity index, ratio of CC50 for human HeLa cells to EC50 for human poliovirus 3 infected in human HeLa cells. The data set is classed as toxicity, cell-based. The conditions noted are these: read-out: Ratio CC50/EC50. In outline: as §2

SMILES strings stand for the structures.

With `O=C1CC2(CCCC2)CC(=O)N1CCCCN1CCN(c2ncccn2)CC1` [BUSPIRONE], the Stability in the data set with Liver [1] is 3.52%; in the data set on Liver [2], 0.119%.

For the compound `CC(C)(C)C1CCc2c(sc3c2c(=O)n(-c2ccccc2)c2nncn32)C1` (centres undefined), the concentration giving a half-maximal response (EC50) in the data set with Poliovirus 3 was 1.95 µM; in the data set with Coxsackievirus B3, 8.65 µM; in the data set with Coxsackievirus B1, 8.85 µM; in the data set with rhinovirus B14, 1.7 µM; in the data set on rhinovirus A21 it was 2.5 µM; in data set [5] it was 1.6 µM. Moreover, the half-maximal cytotoxic concentration (CC50) at 72 h in [3] is greater than 100 µM; in data set [4], 9.6 µM. Also, the selectivity ratio in [6] was greater than 11.2; in data set [7], greater than 11.5; in [8], greater than 51.2. Besides, the Stability stood at 63.2% with Liver [1] and 51.5% in the data set with Liver [2].

In the case of `CC(C)(C)C1CCc2c(sc3c2c(=O)n(-c2ccccc2Cl)c2nncn32)C1` (centres undefined), the EC50 came out at 1.84 µM in the data set on Poliovirus 3; 16.2 µM with Coxsackievirus B3; 19.5 µM in the data set on Coxsackievirus B1; 2.5 µM with rhinovirus B14; 14.7 µM in the data set on rhinovirus A21; 3.9 µM in [5]. Further, the half-maximal cytotoxic concentration (CC50) at 72 h in data set [3] worked out at 26.3 µM; in data set [4], 20.7 µM.

For `Cc1ccc(-n2c(=O)c3c4c(sc3n3cnnc23)CC(C(C)(C)C)CC4)cc1` (centres undefined), the EC50 in the data set with Poliovirus 3 came out at 1.94 µM; in the data set with Coxsackievirus B3, 12.9 µM; with Coxsackievirus B1, 14.3 µM; with rhinovirus B14, 1.8 µM; in the data set with rhinovirus A21, 2.4 µM; in [5], 1.8 µM. The CC50 at 72 h in [3] was 32.8 µM; in data set [4], 11.1 µM.

On to `CC1CCCc2sc3c(c21)c(=O)n(-c1ccccc1)c1nncn31` (centres undefined), for which the half-maximal effective concentration (EC50) (with Poliovirus 3; in the data set on Coxsackievirus B3; in the data set with Coxsackievirus B1; with rhinovirus B14; in the data set on rhinovirus A21; in data set [5]) was greater than 100 µM throughout. Further, the CC50 at 72 h in data set [3] and in [4] was greater than 100 µM each time.
